Measured values reported in publication PMC4764504 (Journal of medicinal chemistry, 2015).
Values joined by “and” are separate entries in the source; they are usually repeats but may differ in a detail not shown here. Equal values may be shown once.

Experiments:
[1] = tested on: BALB/c Mice with Subcutaneous Flank DBT Tumors; assay: Whole body biodistribution in mice with subcutaneous DBT gliomas; type: in vivo, mouse; conditions: for biodistribution, tumor uptake: subcutaneous DBT tumor
Procedure, shortened: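 Male BALB/c mice carried subcutaneous flank DBT tumors (5 × 10⁵ cells) and were used at day 14. Under 1% isoflurane–oxygen, each received ~56 μCi (2.07 MBq) of ⁷⁶Br-labelled or 45 μCi (1.67 MBq) of ¹²³I-labelled test compound by tail vein in 0.9% saline. Mice were killed at 5 min, 30 min, 1, 3 and 24 h (n = 4 per time). Tissues were weighed and γ-counted with decay correction, giving % ID/g.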

[2] = tested on: mice with intracranial DBT gliomas; assay: Small animal PET/CT imaging in mice with intracranial DBT gliomas; type: in vivo, mouse; conditions: PET; for SUV tumor uptake: intracranial DBT tumor
Procedure, shortened: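 Four male BALB/c mice carried intracranial DBT gliomas (1 × 10⁴ cells, right mid-cerebrum) and were imaged 14 days after implantation. Under 1% isoflurane–oxygen, each received ~55 μCi (~2.04 MBq) of ⁷⁶Br-labelled test compound by tail vein in 0.9% saline. Imaging was dynamic PET/CT for 0–60 min, then 15-min static scans at 3 and 24 h. Read-out was SUV. Tumors were confirmed afterwards by H&E on fixed brains.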

DBT glioma cells = assay: Competitive amino acid cell uptake assays; type: cell-based, mouse; conditions: 60 s, 37 °C
Procedure, shortened: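 Mouse DBT glioma cells were seeded at 1 × 10⁵ cells/well and grown 48 h in 10% FBS DMEM under 5% CO₂. Cells were washed twice in 37 °C buffer, then exposed for 60 s at 37 °C, pH 7.40, to the radiotracer. Buffers were Na phosphate-buffered saline or choline-substituted Na-free buffer. Controls had 10 mM sucrose; BCH was 10 mM. Cells were washed with ice-cold buffer, lysed in 0.2% SDS/0.2 M NaOH, γ-counted, and normalized to added activity and BCA protein. Values are % of control, triplicate × two plates.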

[3] = 50–60 min (summed) after injection

biodistribution, blood ([1]; 5 min after i.v. injection): 5.75 ± 0.44 % ID/g | biodistribution, blood ([1]; 30 min after i.v. injection): 1.66 ± 0.16 % ID/g | biodistribution, blood ([1]; 1 h after i.v. injection): 1.22 ± 0.19 % ID/g | biodistribution, blood ([1]; 3 h after i.v. injection): 0.87 ± 0.44 % ID/g | biodistribution, blood ([1]; 24 h after i.v. injection): 0.37 ± 0.04 % ID/g | biodistribution, bone ([1]; 5 min after i.v. injection): 2.13 ± 0.43 % ID/g | biodistribution, bone ([1]; 30 min after i.v. injection): 1.95 ± 0.29 % ID/g | biodistribution, bone ([1]; 1 h after i.v. injection): 1.18 ± 0.64 % ID/g | biodistribution, bone ([1]; 3 h after i.v. injection): 0.46 ± 0.20 % ID/g | biodistribution, bone ([1]; 24 h after i.v. injection): 0.1 ± 0.04 % ID/g | biodistribution, brain ([1]; 5 min after i.v. injection): 0.54 ± 0.04 % ID/g | biodistribution, brain ([1]; 30 min after i.v. injection): 0.42 ± 0.02 % ID/g | biodistribution, brain ([1]; 1 h after i.v. injection): 0.38 ± 0.04 % ID/g | biodistribution, brain ([1]; 3 h after i.v. injection): 0.31 ± 0.06 % ID/g | biodistribution, brain ([1]; 24 h after i.v. injection): 0.09 ± 0.01 % ID/g | biodistribution, fat ([1]; 5 min after i.v. injection): 1.36 ± 0.38 % ID/g | biodistribution, fat ([1]; 30 min after i.v. injection): 0.85 ± 0.71 % ID/g | biodistribution, fat ([1]; 1 h after i.v. injection): 0.31 ± 0.20 % ID/g | biodistribution, fat ([1]; 3 h after i.v. injection): 0.17 ± 0.04 % ID/g | biodistribution, fat ([1]; 24 h after i.v. injection): 0.04 ± 0.01 % ID/g | biodistribution, heart ([1]; 5 min after i.v. injection): 2.92 ± 0.29 % ID/g | biodistribution, heart ([1]; 30 min after i.v. injection): 2.21 ± 0.18 % ID/g | biodistribution, heart ([1]; 1 h after i.v. injection): 1.67 ± 0.27 % ID/g | biodistribution, heart ([1]; 3 h after i.v. injection): 0.67 ± 0.15 % ID/g | biodistribution, heart ([1]; 24 h after i.v. injection): 0.13 ± 0.02 % ID/g | biodistribution, kidney ([1]; 5 min after i.v. injection): 47.50 ± 4.26 % ID/g | biodistribution, kidney ([1]; 30 min after i.v. injection): 8.95 ± 0.91 % ID/g | biodistribution, kidney ([1]; 1 h after i.v. injection): 5.49 ± 0.98 % ID/g | biodistribution, kidney ([1]; 3 h after i.v. injection): 1.29 ± 0.43 % ID/g | biodistribution, kidney ([1]; 24 h after i.v. injection): 0.23 ± 0.02 % ID/g | biodistribution, liver (all) ([1]; 5 min after i.v. injection): 4.57 ± 0.27 % ID/g | biodistribution, liver (all) ([1]; 30 min after i.v. injection): 1.63 ± 0.33 % ID/g | biodistribution, liver (all) ([1]; 1 h after i.v. injection): 1.03 ± 0.48 % ID/g | biodistribution, liver (all) ([1]; 3 h after i.v. injection): 0.34 ± 0.09 % ID/g | biodistribution, liver (all) ([1]; 24 h after i.v. injection): 0.1 ± 0.02 % ID/g | biodistribution, lung ([1]; 5 min after i.v. injection): 6.20 ± 0.41 % ID/g | biodistribution, lung ([1]; 30 min after i.v. injection): 1.73 ± 0.16 % ID/g | biodistribution, lung ([1]; 1 h after i.v. injection): 1.15 ± 0.22 % ID/g | biodistribution, lung ([1]; 3 h after i.v. injection): 0.54 ± 0.07 % ID/g | biodistribution, lung ([1]; 24 h after i.v. injection): 0.27 ± 0.05 % ID/g | biodistribution, muscle ([1]; 5 min after i.v. injection): 1.54 ± 0.18 % ID/g | biodistribution, muscle ([1]; 30 min after i.v. injection): 1.75 ± 0.77 % ID/g | biodistribution, muscle ([1]; 1 h after i.v. injection): 0.98 ± 0.12 % ID/g | biodistribution, muscle ([1]; 3 h after i.v. injection): 0.4 ± 0.20 % ID/g | biodistribution, muscle ([1]; 24 h after i.v. injection): 0.08 ± 0.01 % ID/g | brain uptake, fold higher than with [^123I]8 ([1]; normal brain, through 3 h after injection): 2- to 3 fold | biodistribution, pancreas ([1]; 30 min after i.v. injection): 24.35 ± 4.06 % ID/g | biodistribution, pancreas ([1]; 1 h after i.v. injection): 14.31 ± 8.12 % ID/g | biodistribution, pancreas ([1]; 3 h after i.v. injection): 2.48 ± 1.17 % ID/g | biodistribution, pancreas ([1]; 24 h after i.v. injection): 0.17 ± 0.02 % ID/g | biodistribution, spleen ([1]; 5 min after i.v. injection): 8.20 ± 0.71 % ID/g | biodistribution, spleen ([1]; 30 min after i.v. injection): 4.05 ± 0.55 % ID/g | biodistribution, spleen ([1]; 1 h after i.v. injection): 2.30 ± 0.82 % ID/g | biodistribution, spleen ([1]; 3 h after i.v. injection): 0.59 ± 0.21 % ID/g | biodistribution, spleen ([1]; 24 h after i.v. injection): 0.18 ± 0.03 % ID/g | biodistribution, tumor uptake ([1]; 5 min after i.v. injection): 2.5 ± 0.64 % ID/g and 2.52 ± 0.64 % ID/g | biodistribution, tumor uptake ([1]; 30 min after i.v. injection): 3.8 ± 0.95 % ID/g and 3.79 ± 0.95 % ID/g | biodistribution, tumor uptake ([1]; 1 h after i.v. injection): 3.7 ± 0.4 % ID/g and 3.72 ± 0.43 % ID/g | biodistribution, tumor uptake ([1]; 3 h after i.v. injection): 1.65 ± 0.40 % ID/g | biodistribution, tumor uptake ([1]; 24 h after i.v. injection): 0.25 ± 0.03 % ID/g | maximal tumor uptake ([1]; subcutaneous DBT tumors, around 30 min to an hour postinjection): 3.7–3.8 % ID/g | biodistribution, thyroid ([1]; thyroid, 5 min after i.v. injection): 3.60 ± 0.69 % ID/g | thyroid uptake ([1]; thyroid, 5 min after injection): 3.6 ± 0.7 % ID/organ | biodistribution, thyroid ([1]; thyroid, 30 min after i.v. injection): 1.63 ± 0.12 % ID/g | biodistribution, thyroid ([1]; thyroid, 1 h after i.v. injection): 1.26 ± 0.18 % ID/g | biodistribution, thyroid ([1]; thyroid, 3 h after i.v. injection): 0.53 ± 0.08 % ID/g | biodistribution, thyroid ([1]; thyroid, 24 h after i.v. injection): 0.17 ± 0.06 % ID/g | tumor/brain SUV ratio [2, 3]: 1.70 ± 0.26 | tumor/brain SUV ratio ([2]; 3 h after injection): 2.67 ± 0.15 | tumor/brain SUV ratio ([2]; 24 h after injection): 3.05 ± 0.30 | SUV tumor uptake [2, 3]: 0.63 ± 0.06 | SUV tumor uptake ([2]; 3 h after injection): 0.70 ± 0.13
SMILES: C[C@](N)(/C=C/[76Br])C(=O)O [[^76Br]5, (S)-amino-2-methyl-4-[^76Br]-bromo-3-(E)-butenoic acid]
biodistribution, pancreas ([1]; 5 min after i.v. injection): 27.0 ± 7.2 % ID/g and 27.04 ± 7.15 % ID/g | uptake relative to control (DBT glioma cells; Na BCH condition (BCH 10 mM, system L inhibitor, sodium buffer)): 43 ± 8.5% | uptake compared to sodium control (DBT glioma cells; choline + BCH (sodium-free, Cho-BCH)): 25 ± 4.1% | uptake compared to the sodium control (DBT glioma cells; choline control (sodium-free, Cho-sucrose)): 46 ± 10% | uptake relative to the control (DBT glioma cells; in the presence of MeAIB (10 mM, system A inhibitor), sodium buffer): 56 ± 12%
